Compounds with a hit are over-represented: about 1.1% of the library has one in this group of screens.
KLK5 inh = blocks human kallikrein 5 protease activity. Q9Y337. recombinant hK5, fluorogenic AMC substrate cleavage. inhibition, % at 5 µM. actives 0.59% (n = 210,000);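 active means inhibition of 40% or more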
Furin inhibitor = blocks human furin protease activity | P09958 | purified furin, fluorogenic substrate cleavage | inhibition, % at 20 µM or 30 µM | actives 0.061% (n = 220,000); in the data active means inhibition above about 25%
Target sequence (P09958 108-714 limits assumed): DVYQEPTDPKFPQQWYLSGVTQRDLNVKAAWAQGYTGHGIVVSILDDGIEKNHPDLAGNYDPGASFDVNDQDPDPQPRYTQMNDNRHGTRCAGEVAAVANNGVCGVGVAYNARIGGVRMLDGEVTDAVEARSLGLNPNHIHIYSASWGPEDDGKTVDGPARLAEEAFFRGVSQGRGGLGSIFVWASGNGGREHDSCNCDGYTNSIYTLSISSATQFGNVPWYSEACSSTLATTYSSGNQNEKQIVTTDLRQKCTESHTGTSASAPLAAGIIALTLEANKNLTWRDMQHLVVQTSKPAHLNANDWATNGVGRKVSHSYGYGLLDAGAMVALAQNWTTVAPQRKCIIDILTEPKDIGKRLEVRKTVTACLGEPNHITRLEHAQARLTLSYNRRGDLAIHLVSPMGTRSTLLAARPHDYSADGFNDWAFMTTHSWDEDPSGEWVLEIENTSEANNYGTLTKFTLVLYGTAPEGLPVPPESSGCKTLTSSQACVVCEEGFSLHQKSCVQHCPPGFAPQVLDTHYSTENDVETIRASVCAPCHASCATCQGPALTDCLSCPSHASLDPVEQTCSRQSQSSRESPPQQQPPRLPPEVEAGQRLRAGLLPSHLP
FXIIa inh 1536 = blocks human coagulation factor XIIa protease activity; P00748; inhibition, % at 5 µM; purified FXIIa, Boc-QGR-AMC fluorogenic substrate, 2 h; actives 0.3% (n = 220,000); AID 800; in the data active means inhibition above about 40%
FXIa inh = blocks human coagulation factor XIa protease activity. AID 798. actives 0.14% (n = 220,000). purified FXIa, Boc-Glu-Ala-Arg-AMC fluorogenic substrate. inhibition, % at 5 µM;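 active means inhibition of at least 40%; inactive means inhibition below 40%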;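 further: fluorescence of freed AMC excited at 355 nm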
Thrombin inh = inhibitors of human thrombin; alpha-thrombin, Boc-VPR-AMC fluorogenic substrate cleavage; P00734; actives 0.26% (n = 220,000); inhibition, % at 5 µM;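 active means inhibition at or above 40%; inactive means inhibition below 40%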
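System: human alpha-thrombin protein; Compound dosing: one concentration per compound, 5 µM, with 0.2% DMSO; Timing: reaction at room temperature; Technique: AMC fluorescence, 355/460 nm; Controls: enzyme without compound as high, wells lacking enzyme as low.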
Calb biofilm kill = mixtures killing C. albicans biofilm | actives 0.02% (n = 120,000) | AID 1242 | inhibition, % at 7.6 µM | C. albicans biofilm persisters + clotrimazole, fluorescence viability; primary screen in compound mixtures of four per well;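 further: compounds exposed to preformed 24 h biofilms for 48 h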
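Incubation: 24 h biofilm formation, then 48 h compound exposure, 37 °C | Material: C. albicans biofilms | Buffer or medium: RPMI/MOPS medium, pH 7.0 | Measured by: 2-h Alamar Blue fluorescence, 535/590 nm excitation/emission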
Of the large screens only hits and unclear results are named; the others gave an inactive call.

Cc1ccnc(SCc2cc(=O)c(OC(=O)c3ccco3)co2)n1	none
O=C(COC(=O)Cn1cnc2ccccc2c1=O)Nc1cc(Cl)ccc1[N+](=O)[O-]	Thrombin inh 65
CCOC(=O)CNC(=O)c1ccc(OCC(F)(F)F)cc1	none
Cc1ccccc1NC(=O)c1cccc(N2C(=O)C3C4CCC(C4)C3C2=O)c1 (centres undefined)	KLK5 inh 42.9 (no result: Calb biofilm kill)
Cc1[nH]c(=O)[nH]c(=O)c1/C=N/NC(=O)[C@@H](N)CC(C)C	FXIIa inh 1536 45
Cc1ccc2c(c1)CC1(CN2C)C(=O)OC(C)(C)OC1=O	Thrombin inh 73 (no result: Calb biofilm kill)
N#Cc1c2n(c3c(=O)n(Cc4ccccc4)cnc13)CCCC2	FXIIa inh 1536 44 (no result: Calb biofilm kill)
COc1ccc(OC)c(NC(=O)c2cc3n(n2)C(C(F)(F)F)CC(c2ccc4c(c2)OCO4)N3)c1 (centres undefined)	none (no result: KLK5 inh, FXIIa inh 1536, FXIa inh, Thrombin inh, Calb biofilm kill)
O=C(c1ccc(Cl)c(S(=O)(=O)N2CCCC2)c1)N1CCN(c2ncccn2)CC1	none
O=C(NCCN1C(=O)C2C3C=CC(C3)C2C1=O)Nc1ccccc1 (centres undefined)	FXIIa inh 1536 107 (no result: Calb biofilm kill)
CN(CC1CCCO1)S(=O)(=O)c1ccc(C(=O)Nc2ccc3c(c2)OCO3)cc1 (centres undefined)	KLK5 inh 61
CC(C)(C)OC(=O)C(Cl)(C(=O)OC(C)(C)C)c1ccc2nnnn2n1	none
Cc1cc(NC(=O)Cn2cc([N+](=O)[O-])cn2)no1	none
COc1ccc(C2CC(C(F)(F)F)n3nc(C(=O)Nc4ccc5c(c4)OCO5)cc3N2)cc1 (centres undefined)	FXIIa inh 1536 43 (no result: Calb biofilm kill)
Cc1cccc(/N=C/C2=C(O)CC(C)(C)CC2=O)n1	Furin inhibitor 46
O=C1NC2(CCSC2)C(=O)N1CC(=O)N(Cc1ccccc1)C1CCS(=O)(=O)C1 (centres undefined)	none
O=C(O)c1cc([N+](=O)[O-])ccc1NCc1ccccc1Cl	Thrombin inh 41 (no result: KLK5 inh)
Cc1nn(C)c(C)c1/C=C(/C(=O)C(C)C)n1cncn1	KLK5 inh 40, FXIa inh 42
COc1cc(COCC(O)CN2CCOCC2)cc(OC)c1OC (centres undefined)	FXIIa inh 1536 45 (no result: Calb biofilm kill)
COc1ccc(CCNC(=O)CSc2nnc(-c3ccc(F)cc3)o2)cc1OC	KLK5 inh 130 (no result: Calb biofilm kill)
CCSc1nnc(NC(=O)CN2C(=O)C3CC=CCC3C2=O)s1 (centres undefined)	none
CCNc1nc(SCC(=O)OC)nc(N2CCOCC2)n1	none (no result: Calb biofilm kill)
COC(=O)c1cccc(NC(N)=S)c1	none (no result: FXIIa inh 1536)
c1cncc(-c2csc(NCc3ccco3)n2)c1	FXIIa inh 1536 46 (no result: Calb biofilm kill)
Cc1ccc(S(=O)(=O)N2CCC(C(=O)NNC(=O)c3cccnc3)CC2)cc1	none
Cc1ccc(NC(=O)Cn2c(O)c(N=NC(N)=O)c3ccccc32)cc1	none
O=C(CCC1CCCN(Cc2ccncc2)C1)NCc1ccc(F)c(F)c1 (centres undefined)	none
COc1cc(OC)cc(C(=O)N2CCN(Cc3ccccc3C(F)(F)F)CC2)c1	FXIIa inh 1536 40 (no result: Calb biofilm kill)
COc1cccc(CN2CCNC(=O)C2CC(=O)NCCn2ccc3ccccc32)c1OC (centres undefined)	none
CSc1ccccc1C(=O)C1CCCN(S(=O)(=O)N(C)C)C1 (centres undefined)	FXIIa inh 1536 102
CCCCOCCCNC(=O)C1CCCCC1	KLK5 inh 40.6 (no result: Calb biofilm kill)
COc1ccc(Nc2nnc(SC(C(=O)Nc3cc(C)ccc3C)c3ccccc3)s2)cc1 (centres undefined)	FXIIa inh 1536 75
Cc1ccc(S(=O)(=O)Nc2cc(=O)[nH]c3c2CCC3)cc1	none
COc1ccc(OC)c(S(=O)(=O)N2CCCC(C)C2)c1 (centres undefined)	FXIa inh 49.0
C=C(C)CNC(=S)Nc1cccc(N)n1	KLK5 inh 41, FXIa inh 48
COc1ccc(C)cc1NC(=O)C1CCCN(S(=O)(=O)c2cnc[nH]2)C1 (centres undefined)	none (no result: Calb biofilm kill)
CNC(=S)Nc1cccc(C(=O)OC)c1	KLK5 inh 51
COc1ccc(S(=O)(=O)N2CCCCC2)cc1NC(=O)CN(C)C1CCCCC1	FXIIa inh 1536 49 (no result: Thrombin inh)
Cc1ccc(C2=NN(C(=O)CCC(=O)O)C(c3cn(-c4ccccc4)nc3-c3ccc(C)cc3)C2)cc1 (centres undefined)	none
COc1ccc(N2CC(C(=O)Nc3ncccc3C)CC2=O)cc1 (centres undefined)	KLK5 inh 62.5 (no result: Calb biofilm kill)
CCOC(=O)CCC(=O)NCc1ccc2c(c1)cc(C)n2C	KLK5 inh 54 (no result: Calb biofilm kill)
Cc1sc2ncn(/N=C/c3ccco3)c(=O)c2c1C	none
COc1ccc(/C=C2\SC(=S)N(CC(=O)OCC(=O)Nc3cc(Cl)cc(Cl)c3)C2=O)cc1	none
Cc1ccc(C(=O)NNC(=S)NC(=O)COc2ccccc2)cc1	FXIa inh 41 (no result: Calb biofilm kill)
CCn1c2ccccc2c2cc(NC(=O)c3ccc([N+](=O)[O-])cc3)ccc21	none (no result: Calb biofilm kill)
CC(C)CN(CCCNC(=O)CC1Oc2ccccc2NC1=O)CC(C)C (centres undefined)	none (no result: Calb biofilm kill)
C=C(C)Cn1c(=O)c(NC(=O)c2ccccc2)c2n(c1=S)CCC2	KLK5 inh 41 (no result: Calb biofilm kill)
CCN(CC)CCCNC(=O)Cn1cnc2ccc(S(=O)(=O)N3CCC(C)CC3)cc2c1=O	KLK5 inh 45
CC(=O)Nc1ccc(C(=O)n2cnc3cc(C)c(C)cc32)cc1	none (no result: Calb biofilm kill)
O=C(CN1C(=O)C2C3C=CC(C3)C2C1=O)NCc1ccc2c(c1)OCO2 (centres undefined)	Furin inhibitor 27 (no result: Calb biofilm kill)
COC(=O)C1(NC(=O)NC2CCCCC2)CCCCC1	none
CCCCOC(=O)CSc1nc2c(c(=O)[nH]c(=O)n2C)n1C/C=C(\C)Cl	none (no result: Calb biofilm kill)
O=C(OCC(=O)c1ccc(Cl)s1)c1ccc2ccccc2n1	FXIIa inh 1536 43
CCOC(=O)C(CC)Sc1nc2c(c(=O)[nH]c(=O)n2C)n1C/C=C(/C)Cl (centres undefined)	Furin inhibitor 28 (no result: Calb biofilm kill)
CCc1nccn1C(=O)c1cnn2c(C(F)F)cc(-c3ccc(C)cc3)nc12	Thrombin inh 77
CNC(=O)NNC(=O)c1nc(-c2ccccc2)c(C)o1	KLK5 inh 42
COc1ccc2[nH]c3c(=O)n(CCCCC(=O)NCCC(C)C)c(=S)[nH]c3c2c1	none
COc1ccc(COCC(O)CN2CCOCC2)cc1OC (centres undefined)	none (no result: Calb biofilm kill)
O=C(NCC(=O)N1CCN(S(=O)(=O)/C=C/c2ccccc2)CC1)c1ccc(Cl)cc1	none
CCOc1ccc(NC(=O)N[C@@H](Cc2ccccc2)C(=O)O)cc1	none
CC1(C)CC(=O)CC(=NCC(=O)O)C1	KLK5 inh 128 (no result: Calb biofilm kill)
CCNc1nc(SC(C)C(=O)OC)nc(N2CCOCC2)n1 (centres undefined)	KLK5 inh 115 (no result: Calb biofilm kill)
O=C(COC(=O)c1ccccc1Br)NCCc1ccc(F)cc1	none
COc1cc(C2SCC(=O)N2c2c(C)n(C)n(-c3ccccc3)c2=O)ccc1O (centres undefined)	FXIa inh 43
Cc1ccnc(NC(=O)C2CCCN(S(=O)(=O)c3cnc[nH]3)C2)c1 (centres undefined)	Thrombin inh 70 (no result: Calb biofilm kill)
